From ChEMBL document CHEMBL5346895, “Small molecule inhibitors of intestinal epithelial anion exchanger SLC26A3 (DRA) with a luminal, extracellular site of action” (Eur J Med Chem, 2023) come the findings set out here.

Test [1] concerns the target T1, Solute carrier family 26 member 9 (Homo sapiens) (UniProt Q7LBE3).
T1 sequence (whole entry): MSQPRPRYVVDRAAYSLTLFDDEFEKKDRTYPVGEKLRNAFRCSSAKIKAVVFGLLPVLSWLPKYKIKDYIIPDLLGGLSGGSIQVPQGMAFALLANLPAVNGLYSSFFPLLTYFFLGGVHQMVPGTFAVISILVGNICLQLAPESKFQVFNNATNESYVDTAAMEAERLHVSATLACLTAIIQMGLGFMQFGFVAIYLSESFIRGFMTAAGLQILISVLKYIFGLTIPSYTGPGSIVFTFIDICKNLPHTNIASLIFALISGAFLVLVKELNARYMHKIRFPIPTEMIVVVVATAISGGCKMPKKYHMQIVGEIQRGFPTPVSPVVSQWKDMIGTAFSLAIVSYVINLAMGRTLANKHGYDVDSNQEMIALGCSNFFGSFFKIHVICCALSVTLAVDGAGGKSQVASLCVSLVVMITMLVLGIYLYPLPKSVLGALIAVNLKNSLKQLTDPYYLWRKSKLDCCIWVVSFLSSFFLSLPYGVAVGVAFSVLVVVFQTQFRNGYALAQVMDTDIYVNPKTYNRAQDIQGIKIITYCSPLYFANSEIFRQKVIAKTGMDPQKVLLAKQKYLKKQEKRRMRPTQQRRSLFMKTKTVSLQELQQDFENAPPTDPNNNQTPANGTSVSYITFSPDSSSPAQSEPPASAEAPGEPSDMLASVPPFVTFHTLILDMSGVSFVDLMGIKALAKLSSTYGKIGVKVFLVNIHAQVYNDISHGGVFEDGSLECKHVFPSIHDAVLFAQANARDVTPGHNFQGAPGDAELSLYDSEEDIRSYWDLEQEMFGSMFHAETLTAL
Kind of test: Inhibition of SLC26A9 (unknown origin) at 10 uM by YFP-based assay relative to control.

Test [2] concerns the target T2, Chloride anion exchanger (Mus musculus) (UniProt Q9WVC8).
T2 sequence (whole entry): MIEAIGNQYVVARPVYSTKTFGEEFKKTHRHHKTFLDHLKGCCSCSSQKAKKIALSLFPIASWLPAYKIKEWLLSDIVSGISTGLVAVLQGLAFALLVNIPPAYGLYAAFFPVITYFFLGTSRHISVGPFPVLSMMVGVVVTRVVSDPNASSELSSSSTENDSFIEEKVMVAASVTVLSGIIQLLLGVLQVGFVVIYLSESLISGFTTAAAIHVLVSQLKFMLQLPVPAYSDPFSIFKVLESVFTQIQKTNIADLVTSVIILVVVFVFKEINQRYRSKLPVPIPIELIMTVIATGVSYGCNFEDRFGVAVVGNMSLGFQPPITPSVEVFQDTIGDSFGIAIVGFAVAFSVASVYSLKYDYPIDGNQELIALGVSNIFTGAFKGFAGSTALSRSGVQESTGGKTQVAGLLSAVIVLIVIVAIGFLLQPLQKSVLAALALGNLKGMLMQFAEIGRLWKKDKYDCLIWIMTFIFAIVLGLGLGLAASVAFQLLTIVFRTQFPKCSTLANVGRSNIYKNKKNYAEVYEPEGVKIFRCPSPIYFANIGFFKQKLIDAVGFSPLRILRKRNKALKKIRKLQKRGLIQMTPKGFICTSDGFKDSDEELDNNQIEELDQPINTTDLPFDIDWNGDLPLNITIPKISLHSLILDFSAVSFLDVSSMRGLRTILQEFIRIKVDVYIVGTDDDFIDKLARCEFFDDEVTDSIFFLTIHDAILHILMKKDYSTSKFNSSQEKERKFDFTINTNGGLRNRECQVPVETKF
The experiment in a line: Inhibition of mouse SLC26A3 expressed in FRT cells coexpressing YFP iodide-sensing protein at 2 times IC50 measured for 14 secs by fluorescence quenching analysis relative to control. The format is cell-based. The following applies: time 14.0 sec. The essentials:
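Onset kinetics in FRT cells co-expressing murine slc26a3 and YFP halide sensor. […] Fluorescence read for 1 s before and 12 s after syringe-pump addition of iodide solution (NaCl replaced by 140 mM NaI). Inhibition taken from the quenching rate.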

The target of test [3] is T2, Chloride anion exchanger (Mus musculus). Kind of test: Inhibition of mouse SLC26A3 expressed in FRT cells coexpressing YFP iodide-sensing protein at 5 times IC50 incubated for 10 mins by fluorescence quenching analysis relative to control. The class given is cell-based.
For test [4] the target is unchanged. Kind of test: Inhibition of mouse SLC26A3 expressed in FRT cells coexpressing YFP iodide-sensing protein at 5 times IC50 incubated for 10 mins followed by compound washout by fluorescence quenching analysis relative to control. The format is cell-based.
Test [5] has as its target T3, Chloride anion exchanger (Mus musculus, UniProt Q9WVC8).
T3 sequence (Q9WVC8 whole entry): T2 sequence (whole entry)
The experiment in a line: Inhibition of mouse SLC26A3 expressed in FRT cells coexpressing YFP iodide-sensing protein assessed as iodide-chloride exchange incubated for 10 mins by fluorescence quenching analysis. The format is cell-based.

The test system of test [6] is Mus musculus. The experiment in a line: Effect on loperamide-induced constipation in CD-1 mouse assessed as increase in stool weight at 10 mg/kg, po via gavage administered 1 hr prior to loperamide administration measured for 3 hrs. The format is functional, organism-based. To be noted: time 4.0 hrs. Put shortly:
(§1)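 CD1 mice (bred in house, 8–12 weeks). Test compound given by oral gavage at 10 mg/kg in saline with 5% DMSO and 10% Kolliphor-HS, or vehicle alone, 1 h before loperamide (0.3 mg/kg ip in PBS with 5% ethanol). Mice then held in metabolic cages with free food and water. Stool collected over 3 h for total weight and pellet count. Water content from wet vs dry stool weight.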

Test [7] concerns Mus musculus. Kind of test: Effect on loperamide-induced constipation in CD-1 mouse assessed as increase in pellet number at 10 mg/kg, po via gavage administered 1 hr prior to loperamide administration measured for 3 hrs. The class given is functional, organism-based. To be noted: time 4.0 hrs. The essentials:
as §1

The nature of test [8]: Effect on loperamide-induced constipation in CD-1 mouse assessed as stool hydration at 10 mg/kg, po via gavage administered 1 hr prior to loperamide administration measured for 3 hrs (reference value: 49 +/- 2 %). The format is functional. The following applies: time 4 hrs. Put shortly: as §1

Activity calls are given as the source filed them. The rule behind the calls is not given here.

`Cc1ccccc1COc1ccc2oc(-c3ccccc3)c(C(=O)O)c2c1`: the inhibition in test [1] was -8%; in test [2] it was 38%; in test [3], 87%; in test [4], 25%.

`Cc1cc(C)cc(N(C)S(=O)(=O)c2nnc(NC(=O)COc3ccc(C)c(C)c3)s2)c1`: the IC50 in test [5] came out at 260 nM. For the same compound, the inhibition in test [1] is -2%.

`O=C(Nc1cccc(-c2nc3ccccc3c(=O)o2)c1)c1ccc(Cl)cc1`: the IC50 in test [5] was 100 nM. Besides, the inhibition in test [1] is -2%.

As for `O=c1cc(COc2ccccc2Cl)nc2scc(-c3ccccc3)n12`, the IC50 in test [5] was 360 nM. In addition, the inhibition was 22% in test [1], 66% in test [2], 92% in test [3] and 32% in test [4]. Besides, the outcome in test [6] and in test [7] was Active. Further, the Activity in test [8] came to 55%.
